Reference: ChEMBL document CHEMBL1142655, “Cytotoxicity of cis-platinum(II) conjugate models. The effect of chelating arms and leaving groups on cytotoxicity: a quantitative structure-activity relationship approach” (J Med Chem, 2005)

Tests used:
A2780 [1] = assay: Inhibitory concentration against human A2780 ovarian adenocarcinoma cell line; assay type: functional, cell-based
Method in brief: (§1)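 Cells kept in RPMI1640 with 10% fetal calf serum, 2 mM L-glutamine and 1% antibiotics at 37 °C, 5% CO2. Cp8 subline was derived by chronic cisplatin exposure. 1 × 10^3 cells/well grew 24 h, then were exposed to 0-500 µM final for 120 h (DMSO ≤0.1% final). MTT was read after 3 h, A570. Run three times in quadruplicate. IC50 from nonlinear regression; mean ± SE.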

A2780 [2] = assay: Inhibitory concentration against cisplatin-resistant A2780 human ovarian adenocarcinoma cell line; assay type: functional, cell-based; method in brief: as §1

## DICHLORO(ETHYLENEDIAMINE) PLATINUM (II)
A2780 [1]
  IC50: 5.55 µM
A2780 [2]
  IC50: 118 µM

## CISPLATIN
A2780 [1]
  IC50: 1.37 µM
A2780 [2]
  IC50: 45 µM

## CARBOPLATIN
A2780 [1]
  IC50: 7.66 µM
A2780 [2]
  IC50: 123 µM

## OXALIPLATIN
A2780 [1]
  IC50: 0.48 µM
A2780 [2]
  IC50: 6.62 µM
